The array DNA melting data of Ke et al. (doi:10.1101/2024.01.08.574731)

Experiments:
[1] = folding enthalpy; higher = less favourable; fluorescence melt of hairpins on a sequencing array, two-state fit; conditions: sodium 0.088 M
In short: (§1)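 Two-state fits, bootstrapped, provided melting temperature and folding enthalpy from Cy3 fluorescence normalised to pre-quench Cy3 and to control constructs. Library hairpins with annealed Cy3 and quencher oligos were imaged on a sequenced MiSeq flow cell in 50 mM Na-HEPES pH 8.0, 25 mM NaCl, at 2.5 °C intervals up to 60 °C. Four replicates were combined with inverse-variance weighting. A 9.35 °C upward shift was applied to fitted temperatures to match UV melts.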

[2] = melting temperature; fluorescence melt of hairpins on a sequencing array, two-state fit, raised by 9.35 °C to match UV melts; conditions: sodium 0.088 M
In short: as §1

| Sequence | folding enthalpy [1] | Tm [2] |
| --- | --- | --- |
| CGAGCCGGAAACGGATCG (((.(((....))).))) | -41.2 kcal/mol | 61.7 °C |
| CGAGCGGAAACGCCATCG ((((((....)))..))) | -12.5 kcal/mol | 31.9 °C |
| CGAGCGGAAACGCGTCG ((((((....))).))) | -13.2 kcal/mol | 53.6 °C |
| CGAGCGGAAACGCTATCG ((((((....)))..))) | -13.1 kcal/mol | 35.1 °C |
| CGAGCGGAAACGCTGTCG ((((((....)))..))) | -11.2 kcal/mol | 43 °C |
| CGAGCTCGGAAACGATCG (((..(((....)))))) | -6.9 kcal/mol | 27.9 °C |
| CGAGGCGGAAACGCGTCG (((.(((....))).))) | -32.1 kcal/mol | 62.5 °C |
| CGAGGGAAACCTCG (((((....))))) | -25.4 kcal/mol | 53.7 °C |
| CGAGTCGGAAACGAGTCG (((.(((....))).))) | -35.9 kcal/mol | 55.9 °C |
| CGAGTTCGGAAACGATCG (((..(((....)))))) | -10.2 kcal/mol | 30.8 °C |
| CGATACGGAAACGTCTCG (((.(((....))).))) | -33.7 kcal/mol | 42 °C |
| CGATACGGAAACGTGTCG (((.(((....))).))) | -51.4 kcal/mol | 52.8 °C |
| CGATACGGAAACGTTTCG (((.(((....))).))) | -34.6 kcal/mol | 45.9 °C |
| CGATAGAAATATCG (((((....))))) | -19.8 kcal/mol | 39.1 °C |
| CGATAGCGGAAACGCTCG (((..(((....)))))) | -13.9 kcal/mol | 41 °C |
| CGATATCGGAAACGATCG (((..(((....)))))) | -16.8 kcal/mol | 35.3 °C |
| CGATCACGGAAACGTTCG (((..(((....)))))) | -17.2 kcal/mol | 35.5 °C |
| CGATCGGAAACGATCTCG ((((((....)))..))) | -12.1 kcal/mol | 36.9 °C |
| CGATCTCGGAAACGATCG (((..(((....)))))) | -20.3 kcal/mol | 36.7 °C |
| CGATTACGGAAACGTTCG (((..(((....)))))) | -21.5 kcal/mol | 38.5 °C |
| CGCAACCGGAAACGGGCG (((..(((....)))))) | -20.8 kcal/mol | 50.1 °C |
| CGCAACGGAAACGTAGCG (((.(((....))).))) | -38 kcal/mol | 53.4 °C |
| CGCACGCGGAAACGCGCG (((..(((....)))))) | -9.61 kcal/mol | 57 °C |

| Sequence | folding enthalpy [1] | Tm [2] |
| --- | --- | --- |
| CGCACGGAAACGTACGCG ((((((....)))..))) | -22.1 kcal/mol | 46.1 °C |
| CGCACGGAAACGTGTGCG ((((((....)))..))) | -17.6 kcal/mol | 57.5 °C |
| CGCACGGAAACGTTAGCG ((((((....)))..))) | -31.9 kcal/mol | 44.8 °C |
| CGCAGCCGGAAACGGGCG (((..(((....)))))) | -20 kcal/mol | 47.9 °C |
| CGCATCGGAAACGAAGCG (((.(((....))).))) | -31.2 kcal/mol | 51.7 °C |
| CGCATCGGAAACGAGCG (((.(((....)))))) | -31.8 kcal/mol | 49.5 °C |
| CGCATGCGGAAACGCGCG (((..(((....)))))) | -20.8 kcal/mol | 52.1 °C |
| CGCCACCGGAAACGGGCG (((..(((....)))))) | -26.2 kcal/mol | 49.3 °C |
| CGCCACGGAAACGTAGCG (((.(((....))).))) | -37.7 kcal/mol | 50.1 °C |
| CGCCACGGAAACGTCGCG (((.(((....))).))) | -39.2 kcal/mol | 48.3 °C |
| CGCCAGAAATGGCG (((((....))))) | -31.5 kcal/mol | 66.4 °C |
| CGCCCGGAAACGGCGGCG ((((((....)))..))) | -24.4 kcal/mol | 55.7 °C |
| CGCCCGGAAACGGCTGCG ((((((....)))..))) | -21.1 kcal/mol | 46.2 °C |
| CGCCCGGAAACGGTTGCG ((((((....)))..))) | -25.5 kcal/mol | 48.6 °C |
| CGCCGACGGAAACGTGCG (((..(((....)))))) | -27.6 kcal/mol | 45.5 °C |
| CGCCGGCGGAAACGCGCG (((..(((....)))))) | -21.1 kcal/mol | 51.5 °C |
| CGCCTCGGAAACGAGCG (((.(((....)))))) | -26.9 kcal/mol | 54.8 °C |
| CGCGACCGGAAACGGGCG (((..(((....)))))) | -11.7 kcal/mol | 60 °C |
| CGCGATCGGAAACGAGCG (((..(((....)))))) | -34.2 kcal/mol | 53 °C |
| CGCGCGGAAACGCCGCG ((((((....))).))) | -20 kcal/mol | 69.2 °C |
| CGCGCGGAAACGCCGGCG ((((((....)))..))) | -22.2 kcal/mol | 54.3 °C |
| CGCGGAAAGGTCCGCG ((((((....)))))) | -45.8 kcal/mol | 61.9 °C |
| CGCGGAACTGTCCGCG ((((((....)))))) | -45.6 kcal/mol | 64.8 °C |

| Sequence | folding enthalpy [1] | Tm [2] |
| --- | --- | --- |
| CGCGGAACTTCCGCG ((((((...)))))) | -37.8 kcal/mol | 61.3 °C |
| CGCGGAATTATCCGCG ((((((....)))))) | -41.5 kcal/mol | 67.2 °C |
| CGCGGACCAATCCGCG ((((((....)))))) | -39.2 kcal/mol | 62.2 °C |
| CGCGGACCTCTCCGCG ((((((....)))))) | -31.9 kcal/mol | 68.7 °C |
| CGCGGACGGAAACGTGCG (((..(((....)))))) | -36.2 kcal/mol | 50 °C |
| CGCGGACGGCTCCGCG ((((((....)))))) | -23.5 kcal/mol | 68.5 °C |
| CGCGGATAACTCCGCG ((((((....)))))) | -38 kcal/mol | 62.2 °C |
| CGCGGGCGGAAACGCGCG (((..(((....)))))) | -14.9 kcal/mol | 65.4 °C |
| CGCGTACGGAAACGTGCG (((..(((....)))))) | -23.7 kcal/mol | 50 °C |
| CGCGTCCGGAAACGGGCG (((..(((....)))))) | -14 kcal/mol | 55.2 °C |
| CGCTCGGAAACGAAGCG ((((((....))).))) | -29.5 kcal/mol | 53.6 °C |
| CGCTCGGAAACGACAGCG ((((((....)))..))) | -25.5 kcal/mol | 45 °C |
| CGCTCGGAAACGAGTGCG ((((((....)))..))) | -15.8 kcal/mol | 44.9 °C |
| CGCTGACGGAAACGTGCG (((..(((....)))))) | -26.1 kcal/mol | 47.5 °C |
| CGCTGCCGGAAACGGGCG (((..(((....)))))) | -22.8 kcal/mol | 46.7 °C |
| CGCTGCGGAAACGCCGCG (((.(((....))).))) | -29.1 kcal/mol | 56.5 °C |
| CGCTTCGGAAACGATGCG (((.(((....))).))) | -43.3 kcal/mol | 54.6 °C |
| CGGAACCGGAAACGGCCG (((..(((....)))))) | -23.2 kcal/mol | 40.1 °C |
| CGGAACGGAAACGTCCG (((.(((....)))))) | -30.1 kcal/mol | 47.8 °C |
| CGGAAGCGGAAACGCCCG (((..(((....)))))) | -21.3 kcal/mol | 50.5 °C |
| CGGAATCGGAAACGACCG (((..(((....)))))) | -16.6 kcal/mol | 35.3 °C |
| CGGACCCGGAAACGGCCG (((..(((....)))))) | -18.8 kcal/mol | 38.9 °C |
| CGGACGCGGAAACGCCCG (((..(((....)))))) | -25.3 kcal/mol | 48.8 °C |

| Sequence | folding enthalpy [1] | Tm [2] |
| --- | --- | --- |
| CGGACGGAAACGTTTCCG ((((((....)))..))) | -12.5 kcal/mol | 46.4 °C |
| CGGAGCGGAAACGCACCG (((.(((....))).))) | -35 kcal/mol | 58.7 °C |
| CGGAGCGGAAACGCGCCG (((.(((....))).))) | -27 kcal/mol | 68.6 °C |
| CGGAGTCGGAAACGACCG (((..(((....)))))) | -15.9 kcal/mol | 41.3 °C |
| CGGATCGGAAACGAACCG (((.(((....))).))) | -42.7 kcal/mol | 52 °C |
| CGGATCGGAAACGACCCG (((.(((....))).))) | -38.1 kcal/mol | 50 °C |
| CGGATGAAAATCCG (((((....))))) | -25.5 kcal/mol | 56 °C |
| CGGCAACGGAAACGTCCG (((..(((....)))))) | -13 kcal/mol | 39.2 °C |
| CGGCACCGGAAACGGCCG (((..(((....)))))) | -29.1 kcal/mol | 49.2 °C |
| CGGCACGGAAACGTACCG (((.(((....))).))) | -30.5 kcal/mol | 50.4 °C |
| CGGCCGGAAACGGCCCCG ((((((....)))..))) | -6 kcal/mol | 35.4 °C |
| CGGCCGGAAACGGTACCG ((((((....)))..))) | -18.4 kcal/mol | 43.1 °C |
| CGGCCGGAAACGGTCCG ((((((....))).))) | -32 kcal/mol | 57.7 °C |
| CGGCGCGGAAACGCTCCG (((.(((....))).))) | -33.7 kcal/mol | 56.5 °C |
| CGGCGGCGGAAACGCCCG (((..(((....)))))) | -10.4 kcal/mol | 49.3 °C |
| CGGCTCGGAAACGACCCG (((.(((....))).))) | -29.4 kcal/mol | 42.9 °C |
| CGGCTCGGAAACGACCG (((.(((....)))))) | -31.8 kcal/mol | 50.9 °C |
| CGGGACGGAAACGTGCCG (((.(((....))).))) | -19.1 kcal/mol | 60.3 °C |
| CGGGCGGAAACGCACCCG ((((((....)))..))) | -13.1 kcal/mol | 48.8 °C |
| CGGGCGGAAACGCCTCCG ((((((....)))..))) | -8.08 kcal/mol | 36.1 °C |
| CGGGCGGAAACGCGACCG ((((((....)))..))) | -30.5 kcal/mol | 57.8 °C |
| CGGGCGGAAACGCGGCCG ((((((....)))..))) | -36 kcal/mol | 59.5 °C |
